Source: ChEMBL document CHEMBL5154918, “Synthesis and Biological Characterization of a Series of 2-Sulfonamidebenzamides as Allosteric Modulators of MrgX1” (ACS Med Chem Lett, 2022)

Columns and labels:
[1] = biological target: T1, Mas-related G-protein coupled receptor member X1 (Homo sapiens, UniProt Q96LB2); test: Positive allosteric modulator activity at human MRGPRX1 expressed in HEK293 cells assessed as maximal efficacy at 5 uM in presence of BAM8-22 by Fluo4-dye based FLIPR assay relative to control; type: cell-based
[2] = biological target: T1, Mas-related G-protein coupled receptor member X1; test: Positive allosteric modulator activity at human MRGPRX1 expressed in HEK293 cells in presence of BAM8-22 by Fluo4-dye based FLIPR assay; type: cell-based
In short: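 HEK293 cells expressing MrgX1. Compounds tested in the presence of 10 nM BAM8-22. Emax normalized to control compound ML382; mean ± SEM of n = 2 experiments.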

[3] = Microsomal stability in human liver microsomes assessed as intrinsic clearance; type: ADME, Microsome; details: read-out: CLH
In short: (§1)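 Intrinsic clearance measured in human and mouse liver microsomes. Hepatic clearance predicted from it with the well-stirred organ CL model, binding terms excluded.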

[4] = Microsomal stability in mouse liver microsomes assessed as intrinsic clearance; type: ADME, Microsome; details: read-out: CLH; in short: as §1
[5] = Plasma protein binding in human assessed as unbound fraction; type: ADME, cell-free; details: read-out: PPB
In short: (§2)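 Equilibrium dialysis in human and mouse plasma; results expressed as […] fraction unbound.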

[6] = Plasma protein binding in mouse assessed as unbound fraction; type: ADME, cell-free; details: read-out: PPB; in short: as §2
[7] = Volume of distribution at steady state in Sprague-Dawley rat at 0.25 mg/kg, iv bolus injection administered as cassette dose; type: ADME, organism-based; details: in vivo, read-out: Vdss
In short: (§3)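 Male Sprague–Dawley rats, 5-in-1 cassette, 0.25 mg/kg IV of each test article in DMSO:PEG400:EtOH:Saline (5:48:10:37). Plasma sampled at 0.0833, 0.25, 0.5, 1, 3, 4, 8 and 24 h, plus Day 2 at 0.25 h post dose.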

[8] = AUC in Sprague-Dawley rat at 0.25 mg/kg, iv bolus injection administered as cassette dose; type: ADME, organism-based; parameters: dose 0.25 mg/kg, route iv; details: in vivo; in short: as §3
[9] = Half life in Sprague-Dawley rat at 0.25 mg/kg, iv bolus injection administered as cassette dose; type: ADME, organism-based; details: in vivo; in short: as §3
[10] = Clearance in Sprague-Dawley rat at 0.25 mg/kg, iv bolus injection administered as cassette dose; type: ADME, organism-based; details: in vivo; in short: as §3
[11] = biological target: Translocator protein (Homo sapiens, UniProt P30536); test: Binding affinity to peripheral benzodiazepine receptor (unknown origin)
[12] = Drug concentration in Sprague-Dawley rat plasma at 0.25 mg/kg measured up to 48.25 hrs; type: ADME, organism-based
In short: (§4)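 Brain sampled on Day 2 at 0.25 h, with matching plasma, after a 0.25 mg/kg IV cassette dose (5-in-1) in male Sprague–Dawley rats. Vehicle was DMSO:PEG400:EtOH:Saline (5:48:10:37). Kp is total brain/plasma concentration ratio.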

[13] = Drug concentration in Sprague-Dawley rat brain at 0.25 mg/kg measured up to 48.25 hrs; type: ADME, organism-based; details: read-out: Ct; in short: as §4
[14] = Ratio of drug concentration in brain to plasma in Sprague-Dawley rat at 0.25 mg/kg measured after 15 mins; type: ADME, organism-based; details: brain and plasma; in short: as §4
[15] = Half life in mouse at 2 mg/kg, ip administered as discrete dose; type: ADME, organism-based; details: in vivo
In short: (§5)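 Discrete (single-compound) mouse PK, dosed IP at 2 mg/kg in 10% DMSO/10% cremophor EL/30% PEG400/50% water. Plasma and brain concentrations measured; brain:plasma ratio reported.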

[16] = Tmax in mouse at 2 mg/kg, ip administered as discrete dose; type: ADME, organism-based; details: in vivo; in short: as §5
[17] = Cmax in mouse at 2 mg/kg, ip administered as discrete dose; type: ADME, organism-based; parameters: dose 2 mg/kg, route ip; details: in vivo; in short: as §5
[18] = AUC in mouse at 2 mg/kg, ip administered as discrete dose; type: ADME, organism-based; parameters: dose 2 mg/kg, route ip; details: in vivo; in short: as §5
[19] = Ratio of drug concentration in brain to plasma in mouse at 2 mg/kg, ip administered as discrete dose; type: ADME, organism-based; details: brain and plasma, read-out: BPR; in short: as §5
[20] = filed as positive allosteric modulator

T1 sequence (Q96LB2 whole entry): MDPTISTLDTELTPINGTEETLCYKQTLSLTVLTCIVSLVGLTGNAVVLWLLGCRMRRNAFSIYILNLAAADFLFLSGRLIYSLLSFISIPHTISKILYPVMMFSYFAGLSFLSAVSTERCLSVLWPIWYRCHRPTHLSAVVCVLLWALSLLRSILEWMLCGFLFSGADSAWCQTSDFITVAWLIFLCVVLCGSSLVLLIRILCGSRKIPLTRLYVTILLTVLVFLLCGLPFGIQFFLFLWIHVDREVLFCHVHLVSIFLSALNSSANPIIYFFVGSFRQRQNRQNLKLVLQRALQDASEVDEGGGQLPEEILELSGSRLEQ
Chain of Translocator protein (P30536 whole entry): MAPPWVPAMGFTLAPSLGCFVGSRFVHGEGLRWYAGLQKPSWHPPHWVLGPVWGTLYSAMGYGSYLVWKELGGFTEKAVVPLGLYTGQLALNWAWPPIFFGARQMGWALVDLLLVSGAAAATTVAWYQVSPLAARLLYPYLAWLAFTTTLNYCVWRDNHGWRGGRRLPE

SMILES | Emax [1, 20] [%] | EC50 [2] [µM] | Emax [1] [%] | also measured
CCOc1ccc(NC(=O)c2ccccc2NS(=O)(=O)C2CC2)c(OCC)c1 | 73.2 | 1.09 |  | 
CCOc1ccccc1NC(=O)c1cc(C)ccc1NS(=O)(=O)C1CC1 | 104 | 0.103 |  | CLint scaled [3]: 75.1 mL/min/kg; CLint scaled [4]: 410 mL/min/kg; fraction unbound [5]: 0.003; fraction unbound [6]: 0.043
CC(C)Oc1ccccc1NC(=O)c1ccccc1NS(=O)(=O)C1CC1 | 83.1 | 2.83 |  | 
CC1(C)Oc2cccc(NC(=O)c3ccccc3NS(=O)(=O)C3CC3)c2O1 |  |  | -25.6 | 
Cc1ccc(NS(=O)(=O)C2CC2)c(C(=O)Nc2ccccc2OCC(F)(F)F)c1 | 89.9 | 0.369 |  | 
CCOc1ccccc1-c1nnc(-c2ccccc2NS(=O)(=O)C2CC2)o1 |  |  | 6.7 | 
CCOc1ccccc1NC(=O)c1cc2ccccc2cc1NS(=O)(=O)C1CC1 |  |  | 29.7 | 
CCOc1ccccc1Nc1nn(S(=O)(=O)C2CC2)c2ncccc12 |  |  | -11.7 | 
O=C(Nc1ccccc1OCC1CC1)c1ccccc1NS(=O)(=O)C1CC1 | 61.5 | 1.36 |  | 
CCOc1ccccc1NC(=O)c1ccc(NS(=O)(=O)C2CC2)cc1 | 70.6 |  |  | 
CCS(=O)(=O)Nc1ccccc1C(=O)Nc1ccc(F)cc1OCC(F)(F)F | 91.4 | 1.4 |  | CLint scaled [3]: 80 mL/min/kg; CLint scaled [4]: 1210 mL/min/kg; fraction unbound [5]: 0.005; fraction unbound [6]: 0.021
CCOc1ccccc1NC(=O)c1cc(F)ccc1NS(=O)(=O)CC | 107 | 0.098 |  | CLint scaled [3]: 36 mL/min/kg; CLint scaled [4]: 269 mL/min/kg; fraction unbound [5]: 0.002; fraction unbound [6]: 0.041
CCOc1ccccc1NC(=O)c1ccc(F)cc1NS(=O)(=O)C1CC1 | 67.6 | 0.86 |  | 
O=C(c1ccccc1NS(=O)(=O)C1CC1)N1CCOc2ccccc21 |  |  | 2.7 | 
O=C(Nc1ccccc1OCC(F)(F)F)c1cc(Cl)ccc1NS(=O)(=O)C1CC1 | 103 | 0.915 |  | 
CCOc1ccccc1NC(=O)c1cc(Cl)ccc1NS(=O)(=O)CC | 89.2 | 0.407 |  | 
CCOc1ccccc1NC(=O)c1cc(C)ccc1NS(=O)(=O)CC | 108 | 0.217 |  | 
CCOc1ccc(F)cc1NC(=O)c1cc(F)ccc1NS(=O)(=O)C1CC1 | 127 | 0.013 |  | Vd [7]: 0.34 L/kg; AUC [8]: 304 ng·h/mL; half-life [9]: 24.6 min; clearance [10]: 14.1 mL/min/kg; Ki [11]: 0.071 µM; CLint scaled [3]: 59.4 mL/min/kg; CLint scaled [4]: 980 mL/min/kg; fraction unbound [5]: 0.002; fraction unbound [6]: 0.011; concentration at 48.25 h [12]: 297 ng/mL; concentration at 48.25 h [13]: 55.9 ng/g; Kp at 0.25 h [14]: 0.19; half-life [15]: 7.2 min; Tmax [16]: 10.2 min; Cmax [17]: 1280 ng/mL; AUC [18]: 426 ng·h/mL; Kp [19]: 0.2
O=C(Nc1ccccc1OC1CCCC1)c1ccccc1NS(=O)(=O)C1CC1 | 80.1 | 3.14 |  | 
COc1ccccc1N(C)C(=O)c1ccccc1NS(=O)(=O)C1CC1 |  |  | -11.9 | 
CCOc1ccccc1NC(=O)c1ccc(Cl)cc1NS(=O)(=O)C1CC1 |  |  | 36.1 | 
O=C(Nc1cccc2c1OCO2)c1ccccc1NS(=O)(=O)C1CC1 |  |  | 7.4 | 
CCOc1ccccc1NC(=O)c1ccc2ccccc2c1NS(=O)(=O)C1CC1 |  |  | 8.9 | 
CCOc1ccccc1Nc1nn(S(=O)(=O)C2CC2)c2ccccc12 |  |  | -5.7 | 
CCOC1CCCCC1NC(=O)c1ccccc1NS(=O)(=O)C1CC1 (stereo unspecified) |  |  | 24.2 | 
CCS(=O)(=O)Nc1ccc(C)cc1C(=O)Nc1ccccc1OCC(F)(F)F | 58.4 |  |  | 
O=C(Nc1ccccc1OCC(F)(F)F)c1cc(F)ccc1NS(=O)(=O)C1CC1 | 59.8 |  |  | 
CCOc1ccc(F)cc1NC(=O)c1cc(F)ccc1NS(=O)(=O)CC | 136 | 0.031 |  | CLint scaled [3]: 69.1 mL/min/kg; CLint scaled [4]: 1240 mL/min/kg; fraction unbound [5]: 0.002; fraction unbound [6]: 0.001
COc1ccc(NC(=O)c2ccccc2NS(=O)(=O)C2CC2)cc1 |  |  | -15.6 | 
